Measured values published in paper PMC10734015 (ACS Omega, 2023).
In brackets after ≈: the same amount, converted by molar mass. Where two headings read alike, the source gives them in different places.

Key:
[1] = ELISA with pre-incubation (inhibition method); cited from earlier work
[2] = ELISA with pre-incubation (inhibition method); cited from earlier work; remark: listed apart in the source
[3] = test system: anti-mitragynine antibody; test: Cross-reactivity study by CI-ELISA; assay type: binding, rabbit; details: for IC50 values: CI-ELISA, compounds at 0.001–50.0 μg/mL, 4PL fit; for cross-reactivity (%): calculated from IC50 values relative to mitragynine (eq 3)
How it was run: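 Plates coated overnight (16 h) at 4 °C with mitragynine-OVA at 0.25 μg/mL in PBS pH 7.4, washed three times in PBS, then blocked with 5% (w/v) skimmed blocker. Rabbit polyclonal IgG raised against C22-MG-cBSA was used at 1/1000 v/v in 0.05% Tween 20 and pre-incubated with test compound before transfer to wells. Detection used goat anti-rabbit-HRP at 1/2500 v/v.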

Compound: CN(C)CCCN1c2ccccc2Sc2ccc(Cl)cc21 [chlorpromazine]
- IC50 [1]: 0.00058 µg/mL (≈ 0.00182 µM)

Compound: CC1(C)C(C(=O)OC(C#N)c2cccc(Oc3ccccc3)c2)C1(C)C (centres unmarked) [fenpropathrin]
- IC50 [2]: 0.34 µg/mL (≈ 0.973 µM)

Compound: COC(=O)C1=CO[C@@H](C)[C@@H]2CN3CCc4c([nH]c5ccc(OC)cc45)[C@@H]3C[C@H]12 [aricine]
- IC50 values [3]: 9.819
- cross-reactivity (%) [3]: 1.90%

Compound: COC(=O)[C@H]1[C@H]2C[C@@H]3c4[nH]c5cc(OC)ccc5c4CCN3C[C@H]2C[C@@H](OC(=O)c2cc(OC)c(OC)c(OC)c2)[C@@H]1OC [reserpine]
- IC50 values [3]: 9.889
- cross-reactivity (%) [3]: 1.89%

Compound: corynantheidine
- IC50 values [3]: 1.854
- cross-reactivity (%) [3]: 10.08%
